Lipid droplet: modulators of hepatic lipid droplet formation. AML12 mouse hepatocytes, oleate lipid droplets, BODIPY imaging. inhibition, % at 6.5 µM. actives 0.4% (n = 240,000);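 active means lipid droplet intensity inhibited by at least 50%, with more than 500 cells counted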
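Assay system: AML12 mouse liver cells | Compound: 6.5 µM single-point dosing | Schedule: Overnight exposure | Technique: Fluorescence imaging, 20x objective, two fields per well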
ADAM10 inh: inhibitors of human ADAM10 | recombinant ADAM10, EDANS/DABCYL FRET peptide cleavage, 3 h | O14672 | inhibition, % at 7 µM | AID 720582 | actives 0.62% (n = 370,000);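 active means inhibition above a per-campaign cutoff equal to the mean of compounds falling between control-based bounds plus 3 SD, cut at about 20% in these data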;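 further: 0% = DMSO wells while the 100% control is not disclosed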
Target sequence (O14672 214-748 limits assumed): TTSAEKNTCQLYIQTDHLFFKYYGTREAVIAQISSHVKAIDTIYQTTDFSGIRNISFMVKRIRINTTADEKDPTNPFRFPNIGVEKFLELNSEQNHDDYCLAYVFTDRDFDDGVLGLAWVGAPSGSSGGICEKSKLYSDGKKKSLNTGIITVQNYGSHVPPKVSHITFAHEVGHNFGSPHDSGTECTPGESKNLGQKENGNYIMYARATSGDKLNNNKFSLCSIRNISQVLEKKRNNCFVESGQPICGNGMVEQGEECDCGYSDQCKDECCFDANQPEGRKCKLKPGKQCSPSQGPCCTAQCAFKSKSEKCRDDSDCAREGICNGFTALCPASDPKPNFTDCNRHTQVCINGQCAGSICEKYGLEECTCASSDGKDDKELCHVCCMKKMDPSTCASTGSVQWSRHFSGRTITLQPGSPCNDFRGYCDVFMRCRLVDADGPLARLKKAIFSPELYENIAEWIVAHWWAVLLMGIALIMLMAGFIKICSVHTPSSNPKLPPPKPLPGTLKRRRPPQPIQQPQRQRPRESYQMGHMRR
aDG glyco act: alpha-DG glycosylation activation; Pro5-aDG cells, alpha-DG glycosylation AlphaScreen (IIH6); 0% Pro5, 100% B10-LARGE cell signal; activation, % at 10 µM; actives 0.22% (n = 360,000); AID 624168;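 active means activation of at least 8% versus controls, or a plate z-score of at least 8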;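 further: Pro5 are CHO cells carrying HIG-tagged alpha-DG that lacks glycosylation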
MPTP block: permeability transition pore inhibition. isolated mouse mitochondria, Ca2+ swelling absorbance, 30 min. actives 1.4% (n = 360,000). inhibition, % at 10 µM;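 active means inhibition of 50% or more, scaled per plate between neutral and stimulator controls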;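 further: 0% = DMSO wells given calcium and 100% = 1 mM EGTA wells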
V-ATPase pH: yeast V-ATPase proton transport regulation by pHLuorin; S. cerevisiae, pHLuorin cytosolic pH fluorescence; response, % at 10 µM; actives 0.37% (n = 350,000); AID 504577; in the data active means response mostly above about 7.3%, no sharp cut-off; inactive means mostly below about 5.4%; further: actives read high
ADAM17 inh: ADAM17 inhibition, QFRET primary screen. inhibition, % at 6.95 µM. actives 0.83% (n = 370,000). P78536. AID 720648. recombinant ADAM17, EDANS/DABCYL FRET peptide cleavage;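 active means inhibition above the mean of compounds lying between control limits plus 3 SD, set per campaign, cut at about 8.5% in these data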;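 further: 0% = DMSO-only wells as the low control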
Rh123 counter: Rhodamine 123 counter-screen of mitochondrial pore hits; shares compounds with MPTP block; isolated mitochondria, membrane potential, Rhodamine 123 fluorescence; inhibition, % at 10 µM; actives 78% (n = 5,000); AID 624504; in the data active means inhibition above about 22%;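 further: 0% = DMSO vehicle and 100% = positive control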
* marks the source's active call; other numbers are inactive results. Sampled rows, rich in hits. Any-hit rate of the full collection: about 3.1%.

Cc1cccc(NC(=O)CSc2cc(C)c(C#N)c3nc4ccccc4n23)c1 was read as Lipid droplet -6, ADAM10 inh -34, aDG glyco act 0, MPTP block 85*, V-ATPase pH -2, ADAM17 inh -16 and Rh123 counter 58*.
For N#C/C(=C(/O)C(Cl)c1ccccc1)c1nc2ccccc2s1 (stereo unspecified) the results were Lipid droplet 13, ADAM10 inh -27, aDG glyco act 0, MPTP block 55*, V-ATPase pH -3, ADAM17 inh -5 and Rh123 counter 74*.
O=C(/C=C/c1cc([N+](=O)[O-])ccc1OC(F)F)Nc1cccc(OC(F)F)c1 was read as Lipid droplet 14, ADAM10 inh 6, aDG glyco act 0, MPTP block 99*, V-ATPase pH 4, ADAM17 inh 3 and Rh123 counter 72*.
For CCCCCCC(C)NC(=S)Nc1cc(S(=O)(=O)N(C)C)ccc1C (stereo unspecified) the results were Lipid droplet -24, ADAM10 inh 5, aDG glyco act 0, MPTP block 64*, V-ATPase pH 2, ADAM17 inh 4 and Rh123 counter 79*.
`CCc1cc2cc(C)cc(C)c2nc1SCC(=O)N1CCN(C(=O)c2ccco2)CC1` gave ADAM10 inh 1, aDG glyco act 0, MPTP block 64*, V-ATPase pH -1, ADAM17 inh -3 and Rh123 counter 30*.
Screening COc1cc(Cl)c(C)cc1NC(=O)c1ccc(NS(=O)(=O)c2ccc(F)c(F)c2)cc1 returned Lipid droplet -22, ADAM10 inh 3, aDG glyco act 1, MPTP block 51*, V-ATPase pH 2, ADAM17 inh 2 and Rh123 counter 60*.
CN(Cc1ccccc1)CC(O)COc1ccc(CNCc2cccnc2)cc1 (stereo unspecified) was read as Lipid droplet -2, ADAM10 inh 0, aDG glyco act 0, MPTP block 1, V-ATPase pH -3 and ADAM17 inh -4.
O=C(NCC(c1ccccc1)c1ccccc1)[C@H](Cc1ccccc1)NC1(C(=O)NC2CCCCC2)CCC1 was read as ADAM10 inh 2 and ADAM17 inh -1.
`c1csc(C2Nc3ccccc3-c3nc4ccccc4n32)c1` (stereo unspecified) gave Lipid droplet -37, ADAM10 inh inactive, aDG glyco act 0, MPTP block 52*, V-ATPase pH 0, ADAM17 inh inactive and Rh123 counter 75*.
COc1ccc(C(O)c2nc(-c3ccncc3)cs2)cc1 (stereo unspecified) was read as ADAM10 inh -3, aDG glyco act 3, MPTP block 57*, ADAM17 inh 2 and Rh123 counter 66*.
`COC(=O)[C@]12C[C@H](CC(=O)N3CCC(c4ccccc4)CC3)C(=O)N(Cc3ccco3)C1=C[C@H](C(C)(C)C)O[C@@H]2C` gave ADAM10 inh 4 and ADAM17 inh 4.
`O=C1NC(=S)S/C1=C\c1ccc(SCc2ccccc2)o1` gave Lipid droplet -2, ADAM10 inh 10, aDG glyco act 0, MPTP block 78*, V-ATPase pH -3, ADAM17 inh -1 and Rh123 counter 62*.
Screening Cc1ccc(/C=C\c2nccc3c2[nH]c2ccccc23)cc1 returned Lipid droplet -20, ADAM10 inh -248, aDG glyco act 1, MPTP block 75*, V-ATPase pH -2, ADAM17 inh -135 and Rh123 counter 61*.
`O=C(c1ccccc1)C1CCN(c2ncnc3sccc23)CC1` gave ADAM10 inh 2 and ADAM17 inh 0.
Screening O=C(CNC1CCCCC1)Nc1cccc([N+](=O)[O-])c1 returned ADAM10 inh 3, aDG glyco act 0, MPTP block 1, V-ATPase pH 0 and ADAM17 inh -5.
`CCc1c(C)nc2ncnn2c1Nc1ccc(C)cc1` gave Lipid droplet -1, ADAM10 inh 0, aDG glyco act 0, MPTP block 0, V-ATPase pH 2 and ADAM17 inh -3.
Screening Cc1[nH]c2ccccc2c1/C=N/NC(=O)c1cccc([N+](=O)[O-])c1 returned Lipid droplet -4, ADAM10 inh -1, aDG glyco act 0, MPTP block -1, V-ATPase pH 2 and ADAM17 inh -3.
For C=CCC1(CC=C)CCCN1C(=O)c1cc(COc2ccc(C)nc2)on1 the results were Lipid droplet -42, ADAM10 inh 3, aDG glyco act 2, MPTP block 99*, V-ATPase pH 3, ADAM17 inh 0 and Rh123 counter 90*.
Screening Cc1cccc(N=C2NC(=O)S/C2=C\c2ccco2)c1 returned Lipid droplet -6, ADAM10 inh -2, aDG glyco act 0, MPTP block 71*, V-ATPase pH -1, ADAM17 inh -1 and Rh123 counter 54*.
For O=C1c2ccc(Oc3ccc([N+](=O)[O-])cc3)cc2C(=O)N1c1ccncc1 the results were Lipid droplet -18, ADAM10 inh 5, aDG glyco act 0, MPTP block 87*, V-ATPase pH -6, ADAM17 inh 0 and Rh123 counter 79*.
Screening c1ccc(Sc2cccc3ccccc23)c(CNC2=NCCN2)c1 returned Lipid droplet -62, ADAM10 inh 13, aDG glyco act 0, MPTP block 101*, V-ATPase pH 3, ADAM17 inh 1 and Rh123 counter 29*.
`CC1(C)CC(=O)C2=C(C1)c1c(ccc3ccccc13)NC2c1ccc(C(=O)O)cc1` (stereo unspecified) gave Lipid droplet -6, ADAM10 inh inactive, aDG glyco act 0, MPTP block 0, V-ATPase pH 0 and ADAM17 inh -454.
Screening CCC(C(=O)O/N=C(\N)c1ccccc1)c1ccccc1 (stereo unspecified) returned Lipid droplet -3, ADAM10 inh -2, aDG glyco act 0, MPTP block 0, V-ATPase pH 0 and ADAM17 inh -1.
For Cc1[nH]cnc1/C=N\NC(=O)c1cccc(S(=O)(=O)N(C)C)c1 the results were ADAM10 inh -6 and ADAM17 inh 2.
For Cc1cc(Cl)ccc1NC(=S)Nc1cccnc1 the results were ADAM10 inh -12, aDG glyco act 0, MPTP block 29, V-ATPase pH 7 and ADAM17 inh 0.
For Cc1ncoc1C(=O)Nc1ncc([N+](=O)[O-])s1 the results were Lipid droplet 42, ADAM10 inh -1, aDG glyco act 0, MPTP block -1, V-ATPase pH 2 and ADAM17 inh 8.
